Measurements as given in ChEMBL document CHEMBL1142893, “Synthesis and biological evaluation of novel 5(H)-phenanthridin-6-ones, 5(H)-phenanthridin-6-one diketo acid, and polycyclic aromatic diketo acid analogs as new HIV-1 integrase inhibitors” (Bioorg Med Chem, 2007).
Active and inactive are the calls of the source. The calls are words filed in the database; no cut-off is given here.

Key:
[1] = target: T1, Human immunodeficiency virus type 1 integrase (Human immunodeficiency virus 1, UniProt Q7ZJM1); assay: Inhibition of HIV1 integrase 3'-end processing activity
T1 sequence (Q7ZJM1 whole entry): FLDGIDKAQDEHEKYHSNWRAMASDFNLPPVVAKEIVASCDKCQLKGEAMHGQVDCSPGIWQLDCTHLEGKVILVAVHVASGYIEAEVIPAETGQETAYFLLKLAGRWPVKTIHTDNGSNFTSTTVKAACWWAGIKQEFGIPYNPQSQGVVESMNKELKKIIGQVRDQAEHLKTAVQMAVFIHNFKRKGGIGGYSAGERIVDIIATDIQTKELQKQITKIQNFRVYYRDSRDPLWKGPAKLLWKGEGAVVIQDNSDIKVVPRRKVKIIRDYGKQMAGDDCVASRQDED
Procedure, shortened: (§1)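 Wild-type integrase at 200 nM final was preincubated with inhibitor for 30 min at 30 °C. Reaction buffer: 50 mM NaCl, 1 mM HEPES pH 7.5, EDTA, dithiothreitol, 10% glycerol, 7.5 mM MnCl₂, 0.1 mg/mL BSA, 10 mM 2-mercaptoethanol, 10% DMSO, 25 mM MOPS pH 7.2.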

[2] = target: T1, Human immunodeficiency virus type 1 integrase; assay: Inhibition of HIV1 integrase strand transfer activity; procedure, shortened: as §1
[3] = system: CCRF-CEM; assay: Cytotoxicity against human CEM cells after 6 days; type: cell-based; settings: 144 h; for IC50: Homo sapiens, CCRF-CEM
Procedure, shortened: (§2)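 Uninfected cells (CEM leukemia cells; PBMC from whole blood of healthy donors) cultured with or without compound for 6 days. Afterwards cells were stained with Trypan blue and counted for proliferation and viability. Values reflect effects on cell growth.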

[4] = system: PBMC; assay: Cytotoxicity against human PBMC after 6 days; type: cell-based; settings: 144 h; for IC50: Homo sapiens, PBMC; procedure, shortened: as §2
[5] = system: Vero; assay: Cytotoxicity against Vero cells after 3 days; type: cell-based; settings: Chlorocebus sabaeus, 72 h
[6] = system: Human immunodeficiency virus 1; assay: Antiviral activity against HIV1 LAI replication in human PBMC after 5 days; type: functional, organism-based; settings: for EC50 / EC90: Human immunodeficiency virus 1, LAI, 120 h
Procedure, shortened: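 PBMC (10⁷ cells/flask) stimulated 3 days with phytohemagglutinin, then infected with HIV-1 LAI at 100 50% tissue culture infective doses. Cultures were kept 5 days with compound at serial 1-log dilutions. Cells were removed by centrifugation (400g, 10 min, 4 °C), and the clarified supernatant was assayed for reverse transcriptase activity.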

[7] = system: Human immunodeficiency virus 1; assay: Antiviral activity against HIV1 LAI replication in MOLT4 cells; type: functional, organism-based; settings: Human immunodeficiency virus 1, LAI, MOLT-4
[8] = Selectivity index, ratio of EC50 for HIV1 LAI to IC50 for human PBMC; type: functional

| SMILES | IC50 [1] [µM] | IC50 [2] [µM] | further results |
| --- | --- | --- | --- |
| Cc1cccc2c1[nH]c(=O)c1ccccc12 | > 1000 | > 1000 |  |
| Cc1cccc2c1[nH]c(=O)c1ccc(C#N)cc12 | > 500 | 500 |  |
| O=C(O)C(=O)CC(=O)c1cc(OCc2ccccc2)cc(OCc2ccccc2)c1 |  |  | Activity ([3]; human, ccrf-cem): Not Active; Activity ([4]; human, pbmc): Not Active; Activity [5]: Not Active; Activity [6]: inactive; EC50 [7]: 5.7 µM |
| Cc1ccc2oc3nc(C)c(C(=O)CC(=O)C(=O)O)cc3c(=O)c2c1 | 92 | 16 |  |
| CCNc1ccc2[nH]c(=O)c3ccccc3c2c1 | > 500 | > 500 |  |
| Cc1cc(C)c2[nH]c(=O)c3cc(C#N)ccc3c2c1 | 300 | 333 |  |
| Cc1cccc2c1[nH]c(=O)c1ccc(C(F)(F)F)cc12 | 449 | 109 |  |
| N#Cc1ccc2[nH]c(=O)c3ccccc3c2c1 | > 500 | 400 |  |
| O=C(O)C(=O)CC(=O)c1ccc2c(ccc3ccccc32)c1 | 23 | 4.8 | IC50 [3]: 16.2 µM; IC50 [4]: > 100 µM; IC50 [5]: 10.8 µM; EC50 [6]: 26.6 µM; EC90 [6]: > 100 µM |
| O=C(O)C(=O)CC(=O)c1ccc2ccccc2c1 | 54 | 7 |  |
| Cc1ccc2cc(C(=O)CC(=O)C(=O)O)ccc2c1 | 11 | 3 |  |
| N#Cc1ccc(CNc2ccc3[nH]c(=O)c4ccccc4c3c2)cc1 | > 500 | > 500 |  |
| O=C(O)C(=O)CC(=O)c1ccc2c(c1)[nH]c(=O)c1ccccc12 | 400 | 65 |  |
| O=c1[nH]c2ccc(Br)cc2c2ccccc12 | 225 | 78 |  |
| O=C(O)c1ccc2[nH]c(=O)c3ccccc3c2c1 | > 500 | 203 |  |
| N#Cc1ccc(CN(Cc2ccc(C#N)cc2)c2ccc3[nH]c(=O)c4ccccc4c3c2)cc1 | 500 | 62 |  |
| O=C(O)C(=O)CC(=O)c1ccc2cc3ccccc3cc2c1 | 32 | 13 |  |
| N#Cc1cccc(CNc2ccc3[nH]c(=O)c4ccccc4c3c2)c1 | > 500 | > 500 |  |
| O=c1[nH]c2ccc(Cl)cc2c2ccccc12 | 500 | 100 |  |
| N#Cc1cccc(CN(Cc2cccc(C#N)c2)c2ccc3[nH]c(=O)c4ccccc4c3c2)c1 | > 500 | > 500 |  |
| Cc1nc2oc3ccccc3c(=O)c2cc1C(=O)CC(=O)C(=O)O | > 100 | 35 |  |
| O=C(O)C(=O)CC(=O)c1c2ccccc2cc2ccccc12 | 54 | 1.7 | IC50 [3]: > 100 µM; IC50 [4]: > 100 µM; IC50 [5]: > 100 µM; EC50 [6]: > 100 µM; EC90 [6]: > 100 µM |
| COc1ccc2[nH]c(=O)c3ccccc3c2c1 | > 500 | 500 |  |
| Cc1cn([C@H]2C[C@H](N=[N+]=[N-])[C@@H](CO)O2)c(=O)[nH]c1=O [ZIDOVUDINE] |  |  | IC50 [4]: > 100 µM; IC50 [5]: 50 µM; EC50 [6]: 0.00073 µM; EC90 [6]: 0.019 µM |
| O=C(O)C(=O)CC(=O)c1ccc(Br)c(CC(=O)c2ccccc2)c1 | > 500 | > 500 |  |
| COC(=O)C(=O)CC(=O)c1ccc(Br)c(CC(=O)c2ccccc2)c1 | > 500 | > 500 |  |
| Cc1cc(C)c2[nH]c(=O)c3ccccc3c2c1 | 1000 | > 1000 |  |
| Cc1cccc2c1[nH]c(=O)c1cc(C#N)ccc12 | > 500 | > 500 |  |

Now from value to compound, other results behind:

| IC50 [1] [µM] | IC50 [2] [µM] | SMILES | further results |
| --- | --- | --- | --- |
| > 500 | 415 | O=c1[nH]c2ccc(S(=O)(=O)c3ccccc3)cc2c2ccccc12 |  |
| > 1000 | 900 | O=c1[nH]c2ccc(C(F)(F)F)cc2c2ccccc12 |  |
| 7 | 0.53 | O=C(O)C(=O)CC(=O)c1ccc2ccc3cccc4ccc1c2c34 |  |
| 26 | 7 | COC(=O)c1ccccc1-c1ccc(C(=O)CC(=O)C(=O)O)cc1[N+](=O)[O-] |  |
| > 500 | > 500 | O=C(Nc1ccc2[nH]c(=O)c3ccccc3c2c1)c1ccccc1 |  |
| > 100 | 23 | O=C(O)C(=O)CC(=O)c1ccc(N2CCOCC2)cc1 |  |
| 9 | 0.38 | O=C(O)C(=O)CC(=O)c1cc2ccccc2c2ccccc12 | IC50 [3]: 73.1 µM; IC50 [4]: 83.5 µM; IC50 [5]: > 100 µM; EC50 [6]: 83.7 µM; EC90 [6]: > 100 µM |
| > 500 | 500 | CC(=O)Nc1ccc2[nH]c(=O)c3ccccc3c2c1 |  |
| 25 | 2.7 | O=C(O)C(=O)CC(=O)c1ccc2ccc3ccccc3c2c1 | IC50 [3]: 56.4 µM; Selectivity index [8]: 10; IC50 [4]: 81 µM; IC50 [5]: > 100 µM; EC50 [6]: 8 µM; EC90 [6]: 72.8 µM |
| > 500 | > 500 | Cc1cc(C)c2[nH]c(=O)c3ccc(C#N)cc3c2c1 |  |
| 206 | 267 | Nc1ccc2[nH]c(=O)c3ccccc3c2c1 |  |
| 102 | 27 | COC(=O)C(=O)CC(=O)c1ccc(-c2ccccc2C(=O)OC)c([N+](=O)[O-])c1 |  |
| > 500 | > 500 | Cc1cc(C)c2[nH]c(=O)c3ccc(C(F)(F)F)cc3c2c1 |  |
